Laboratory results: ChEMBL document CHEMBL6083196, “Synthesis and cytotoxic activity of madecassic acid-silybin conjugate compounds in liver cancer cells” (2024)

system: HepG2; assay: Cytotoxicity against human HepG2 cells incubated for 96 hrs by MTT assay; type: functional
How it was run: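 Cells grown in DMEM with 10% FBS and 1% antibiotic at 37 °C, 5% CO2. Trypsinised, seeded at 3 × 10^4 cells per mL, treated over an eight-point titration for 96 h. MTT (0.5 mg mL−1) added for 4 h at 37 °C, formazan dissolved in DMSO, absorbance read at 570 nm. GI50 is the concentration halving the MTT signal versus untreated control. Ellipticine served as reference; n ≥ 3 repeats.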

Point of comparison: `COc1cc([C@H]2Oc3cc(-c4oc5cc(OC(C)=O)cc(OC(C)=O)c5c(=O)c4OC(=O)[C@]45CC[C@@H](C)[C@H](C)[C@H]4C4=CC[C@@H]6[C@@]7(C)C[C@@H](OC(C)=O)[C@H](OC(C)=O)[C@@](C)(COC(C)=O)[C@@H]7[C@H](O)C[C@@]6(C)[C@]4(C)CC5)ccc3O[C@@H]2COC(C)=O)ccc1OC(C)=O`, GI50 471 µM. Against it:
- COc1cc([C@H]2Oc3cc([C@H]4Oc5cc(O)cc(O)c5C(=O)[C@@H]4OC(=O)CCNC(=O)[C@]45CC[C@@H](C)[C@H](C)[C@H]4C4=CC[C@@H]6[C@@]7(C)C[C@@H](OC(C)=O)[C@H](OC(C)=O)[C@@](C)(COC(C)=O)[C@@H]7[C@H](O)C[C@@]6(C)[C@]4(C)CC5)ccc3O[C@@H]2CO)ccc1O — 3.3-fold lower, 141 µM
- COc1cc([C@H]2Oc3cc([C@H]4Oc5cc(OC(C)=O)cc(OC(C)=O)c5C(=O)[C@@H]4OC(=O)CNC(=O)[C@]45CC[C@@H](C)[C@H](C)[C@H]4C4=CC[C@@H]6[C@@]7(C)C[C@@H](OC(C)=O)[C@H](OC(C)=O)[C@@](C)(COC(C)=O)[C@@H]7[C@H](O)C[C@@]6(C)[C@]4(C)CC5)ccc3O[C@@H]2COC(C)=O)ccc1OC(C)=O — 3.9-fold lower, 122 µM
- COc1cc([C@H]2Oc3cc([C@H]4Oc5cc(OC(C)=O)cc(OC(C)=O)c5C(=O)[C@@H]4OC(=O)CCNC(=O)[C@]45CC[C@@H](C)[C@H](C)[C@H]4C4=CC[C@@H]6[C@@]7(C)C[C@@H](OC(C)=O)[C@H](OC(C)=O)[C@@](C)(COC(C)=O)[C@@H]7[C@H](O)C[C@@]6(C)[C@]4(C)CC5)ccc3O[C@@H]2COC(C)=O)ccc1OC(C)=O — within 1.5-fold, 360 µM
- COc1cc([C@H]2Oc3cc(-c4cc(=O)c5c(O)cc(OC(=O)[C@]67CC[C@@H](C)[C@H](C)[C@H]6C6=CC[C@@H]8[C@@]9(C)C[C@@H](OC(C)=O)[C@H](OC(C)=O)[C@@](C)(COC(C)=O)[C@@H]9[C@H](O)C[C@@]8(C)[C@]6(C)CC7)cc5o4)ccc3O[C@@H]2CO)ccc1O — higher, > 500 µM
- COc1cc([C@H]2Oc3cc([C@H]4Oc5cc(OC(C)=O)cc(OC(C)=O)c5C(=O)[C@@H]4OC(=O)CNC(=O)[C@]45CC[C@@H](C)[C@H](C)[C@H]4C4=CC[C@@H]6[C@@]7(C)C[C@@H](OC(C)=O)[C@H](OC(C)=O)[C@@](C)(COC(C)=O)C7=CC[C@@]6(C)[C@]4(C)CC5)ccc3O[C@@H]2COC(C)=O)ccc1OC(C)=O — 1.9-fold lower, 243 µM
- COc1cc([C@H]2Oc3cc([C@H]4Oc5cc(O)cc(O)c5C(=O)[C@@H]4OC(=O)CNC(=O)[C@]45CC[C@@H](C)[C@H](C)[C@H]4C4=CC[C@@H]6[C@@]7(C)C[C@@H](OC(C)=O)[C@H](OC(C)=O)[C@@](C)(COC(C)=O)C7=CC[C@@]6(C)[C@]4(C)CC5)ccc3O[C@@H]2CO)ccc1O — 2.7-fold lower, 174 µM
- COc1cc([C@H]2Oc3cc([C@H]4Oc5cc(O)cc(O)c5C(=O)[C@@H]4OC(=O)CCNC(=O)[C@]45CC[C@@H](C)[C@H](C)[C@H]4C4=CC[C@@H]6[C@@]7(C)C[C@@H](OC(C)=O)[C@H](OC(C)=O)[C@@](C)(COC(C)=O)C7=CC[C@@]6(C)[C@]4(C)CC5)ccc3O[C@@H]2CO)ccc1O — within 1.5-fold, 344 µM
- CC(=O)OC[C@@]1(C)[C@@H]2[C@H](O)C[C@]3(C)[C@H](CC=C4[C@@H]5[C@@H](C)[C@H](C)CC[C@]5(C(=O)O)CC[C@]43C)[C@@]2(C)C[C@@H](OC(C)=O)[C@@H]1OC(C)=O — 11-fold lower, 44.1 µM
- CC(=O)OC[C@@]1(C)C2=CC[C@]3(C)C(CC=C4[C@@H]5[C@@H](C)[C@H](C)CC[C@]5(C(=O)O)CC[C@]43C)[C@@]2(C)C[C@@H](OC(C)=O)[C@@H]1OC(C)=O (some centres not stated) — 12-fold lower, 38.5 µM
- COc1cc([C@H]2Oc3cc([C@H]4Oc5cc(OC(C)=O)cc(OC(C)=O)c5C(=O)[C@@H]4OC(=O)CCCCCCCCCCNC(=O)[C@]45CC[C@@H](C)[C@H](C)[C@H]4C4=CC[C@@H]6[C@@]7(C)C[C@@H](OC(C)=O)[C@H](OC(C)=O)[C@@](C)(COC(C)=O)[C@@H]7[C@H](O)C[C@@]6(C)[C@]4(C)CC5)ccc3O[C@@H]2COC(C)=O)ccc1OC(C)=O — 2.4-fold lower, 199 µM
- COc1cc([C@H]2Oc3cc([C@H]4Oc5cc(OC(=O)[C@]67CC[C@@H](C)[C@H](C)[C@H]6C6=CC[C@@H]8[C@@]9(C)C[C@@H](OC(C)=O)[C@H](OC(C)=O)[C@@](C)(COC(C)=O)[C@@H]9[C@H](O)C[C@@]8(C)[C@]6(C)CC7)cc(O)c5C(=O)[C@@H]4O)ccc3O[C@@H]2CO)ccc1O — higher, > 500 µM
- COc1cc([C@H]2Oc3cc([C@H]4Oc5cc(O)cc(O)c5C(=O)[C@@H]4OC(=O)CCCCCCCCCCNC(=O)[C@]45CC[C@@H](C)[C@H](C)[C@H]4C4=CC[C@@H]6[C@@]7(C)C[C@@H](OC(C)=O)[C@H](OC(C)=O)[C@@](C)(COC(C)=O)[C@@H]7[C@H](O)C[C@@]6(C)[C@]4(C)CC5)ccc3O[C@@H]2CO)ccc1O — within 1.5-fold, 383 µM
- COc1cc([C@H]2Oc3cc([C@H]4Oc5cc(OC(C)=O)cc(OC(C)=O)c5C(=O)[C@@H]4OC(=O)CCNC(=O)[C@]45CC[C@@H](C)[C@H](C)[C@H]4C4=CC[C@@H]6[C@@]7(C)C[C@@H](OC(C)=O)[C@H](OC(C)=O)[C@@](C)(COC(C)=O)C7=CC[C@@]6(C)[C@]4(C)CC5)ccc3O[C@@H]2COC(C)=O)ccc1OC(C)=O — within 1.5-fold, 352 µM
- COc1cc([C@H]2Oc3cc(-c4oc5cc(O)cc(O)c5c(=O)c4OC(=O)[C@]45CC[C@@H](C)[C@H](C)[C@H]4C4=CC[C@@H]6[C@@]7(C)C[C@@H](OC(C)=O)[C@H](OC(C)=O)[C@@](C)(COC(C)=O)[C@@H]7[C@H](O)C[C@@]6(C)[C@]4(C)CC5)ccc3O[C@@H]2CO)ccc1O — 2.2-fold lower, 217 µM
- Cc1c2ccncc2c(C)c2c1[nH]c1ccccc12 [ELLIPTECINE] — 1100-fold lower, 0.42 µM
- COc1cc([C@H]2Oc3cc([C@H]4Oc5cc(O)cc(O)c5C(=O)[C@@H]4O)ccc3O[C@@H]2CO)ccc1O [SILYBIN A] — 1.7-fold lower, 285 µM
